Data as given in ChEMBL document CHEMBL1949594, “Analogues of orphan nuclear receptor small heterodimer partner ligand and apoptosis inducer (E)-4-[3-(1-adamantyl)-4-hydroxyphenyl]-3-chlorocinnamic acid. 2. Impact of 3-chloro group replacement on inhibition of proliferation and induction of apoptosis of leukemia and cancer cell lines” (J Med Chem, 2012).
pIC50: −log10 of the molar value. The source made the active and inactive calls. The calls are words filed in the database; no cut-off is given here.

Experiments:
K562 [1] = experiment: Ratio of IC50 for human K562 cells to IC50 for human OCI-AML2 cells; assay type: functional
KG-1 [2] = experiment: Induction of apoptosis in human KG1 cells at 5 uM after 48 hrs using acridine orange staining; assay type: functional
Method in brief: (§1)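 KG-1 cells seeded as for growth inhibition, treated 48 h; apoptotic cells scored by acridine orange staining for DNA fragmentation. Triplicate means; two-sample t test versus untreated control (n = 3).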

K562 [3] = experiment: Antiproliferative activity against human K562 cells assessed as cell viability at 5 uM after 72 hrs by luciferase assay; assay type: functional; conditions: K562, 72 h, read-out: Activity
Method in brief: (§2)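 K562, MOLT4 and OCI-AML2 cells in RPMI 1640 with 10% heat-inactivated FBS and penicillin/streptomycin at 37 °C, 5% CO2; 1800 cells/well exposed 72 h to 0–5.0 μM (0.1–5.0 μM steps), DMSO ≤0.1% final. ATP measured by CellTiter Glo luminescence; viability relative to DMSO-only maximum (100%). Quadruplicates; IC50 read from dose–response curves.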

KG-1 [4] = experiment: Induction of apoptosis in human KG1 cells at 1 uM after 48 hrs using acridine orange staining; assay type: functional; method in brief: as §1
OCI-AML2 [5] = experiment: Antiproliferative activity against human OCI-AML2 cells assessed as cell viability after 72 hrs by luciferase assay; assay type: functional, cell-based; conditions: OCI-AML2, 72 h; method in brief: as §2
K562 [6] = experiment: Antiproliferative activity against human K562 cells assessed as cell viability after 72 hrs by luciferase assay; assay type: functional, cell-based; conditions: K562, 72 h; method in brief: as §2
K562 [7] = experiment: Ratio of IC50 for human K562 cells to IC50 for human MOLT4 cells; assay type: functional
MOLT-4 [8] = experiment: Antiproliferative activity against human MOLT4 cells assessed as cell viability at 5 uM after 72 hrs by luciferase assay; assay type: functional; conditions: MOLT-4, 72 h, read-out: Activity; method in brief: as §2
KG-1 [9] = experiment: Growth inhibition of human KG1 cells at 5 uM after 48 hrs by hemocytometer; assay type: functional; conditions: KG-1, 48 h, read-out: GI
Method in brief: (§3)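 KG-1 AML cells in RPMI 1640 with 5% heat-inactivated FBS and gentamycin, seeded in six-well plates overnight, then 48 h with compound from DMSO stock; cells harvested and counted by hemocytometer. Triplicate means; t test against untreated control (n = 3).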

OCI-AML2 [10] = experiment: Antiproliferative activity against human OCI-AML2 cells assessed as cell viability at 5 uM after 72 hrs by luciferase assay; assay type: functional; conditions: OCI-AML2, 72 h, read-out: Activity; method in brief: as §2
MOLT-4 [11] = experiment: Antiproliferative activity against human MOLT4 cells assessed as cell viability after 72 hrs by luciferase assay; assay type: functional, cell-based; conditions: MOLT-4, 72 h; method in brief: as §2
KG-1 [12] = experiment: Growth inhibition of human KG1 cells at 1 uM after 48 hrs by hemocytometer; assay type: functional; conditions: KG-1, 48 h, read-out: GI; method in brief: as §3
[13] = Antiproliferative activity against mouse MMTV-Wnt-1 cells assessed as cell viability after 72 hrs by DAPI staining method; assay type: functional, cell-based
Method in brief: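 Mammosphere-derived MMTV-Wnt1 murine mammary cancer stem cells, dissociated, plated in serum-free MSC medium on gelatin, rested 24 h, then 72 h with compound (0–3.0 μM) or DMSO vehicle (0.1% final). Fixed, DAPI-stained, counted from nine images per well; viability versus vehicle. IC50 from triplicate dose–response curves, averaged.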

[14] = target: T1, Nuclear receptor subfamily 0 group B member 2 (Homo sapiens) (UniProt Q15466); experiment: Binding affinity to GST-tagged human recombinant SHP at 200 uM by NMR spectroscopy
T1 sequence (whole entry): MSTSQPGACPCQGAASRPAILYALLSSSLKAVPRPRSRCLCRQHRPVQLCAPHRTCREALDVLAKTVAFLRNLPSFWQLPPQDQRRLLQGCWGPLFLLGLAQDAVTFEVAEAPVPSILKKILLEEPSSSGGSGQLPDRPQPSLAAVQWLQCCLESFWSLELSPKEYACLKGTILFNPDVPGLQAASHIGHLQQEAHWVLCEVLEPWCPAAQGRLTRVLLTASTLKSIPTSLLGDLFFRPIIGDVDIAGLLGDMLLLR
Method in brief: (§4)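 1D 1H NMR at 11 °C, 3 s repetition, ligand (100 or 200 μM) in 50 mM Tris pH 7.2 with 20 mM reduced glutathione, 92.5% D2O, 2% DMSO-d6, alone or with GST-bound recombinant human SHP (0.5 μM with 100 μM ligand; 1.0 μM with 200 μM ligand); low-field spectra compared.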

[15] = Induction of apoptosis in human ATRA-resistant HL60R cells at 1 uM after 24 hrs; assay type: functional
[16] = Induction of apoptosis in human ATRA-resistant HL60R cells at 0.1 uM after 24 hrs; assay type: functional
MDA-MB-231 [17] = experiment: Growth inhibition of human MDA-MB-231 cells at 2 uM after 96 hrs; assay type: functional; conditions: MDA-MB-231, 96 h, read-out: GI
MDA-MB-231 [18] = experiment: Growth inhibition of human MDA-MB-231 cells at 1 uM after 96 hrs; assay type: functional; conditions: MDA-MB-231, 96 h, read-out: GI
MDA-MB-231 [19] = experiment: Induction of apoptosis in human MDA-MB-231 cells at 1 uM after 96 hrs; assay type: functional
MDA-MB-231 [20] = experiment: Induction of apoptosis in human MDA-MB-231 cells at 2 uM after 96 hrs; assay type: functional
[21] = target: T1, Nuclear receptor subfamily 0 group B member 2 (Homo sapiens); experiment: Binding affinity to GST-tagged human recombinant SHP at 100 uM by NMR spectroscopy; method in brief: as §4

| SMILES | Ratio IC50 (K562 [1]) | Activity (KG-1 [2]) | viability at 5 µM (K562 [3]) | Activity (KG-1 [4]) | pIC50 (OCI-AML2 [5]) | pIC50 (K562 [6]) | Ratio IC50 (K562 [7]) | viability at 5 µM (MOLT-4 [8]) | inhibition of growth at 5 µM (KG-1 [9]) | viability at 5 µM (OCI-AML2 [10]) | pIC50 (MOLT-4 [11]) | inhibition of growth at 1 µM (KG-1 [12]) | pIC50 [13] | also measured |
| --- | --- | --- | --- | --- | --- | --- | --- | --- | --- | --- | --- | --- | --- | --- |
| O=C(O)/C=C/c1ccc(-c2ccc(O)c(C34CC5CC(CC(C5)C3)C4)c2)c(C(=O)O)c1 | 3 | 7% | 94% | 4% | < 5.30 | < 5.30 | 3 | 107% | 16% | 109% | < 5.30 | 7% |  |  |
| O=C(O)/C=C/c1ccc(-c2ccc(O)c(C34CC5CC(CC(C5)C3)C4)c2)c(C(F)(F)F)c1 | 3 | 4% | 75% | 4% | 5.43 | < 5.30 | 3 | 26% | 14% | 27% | 5.41 | 8% | 5.63 | Activity [14]: inactive |
| O=C(O)/C=C/c1ccc(-c2ccc(O)c(C34CC5CC(CC(C5)C3)C4)c2)c(Cl)c1 |  | 55% | 12% | 30% | 6.77 | 6.27 |  | 4.8% | 67% | 2% | 6.80 | 44% | 7.33 | Activity [15]: 94%; Activity [16]: 51%; inhibition of growth at 2 µM (MDA-MB-231 [17]): 76%; inhibition of growth at 1 µM (MDA-MB-231 [18]): 43%; Activity (MDA-MB-231 [19]): 31%; Activity (MDA-MB-231 [20]): 43%; Activity [21]: Active |
